Data as given in ChEMBL document CHEMBL3352068 (Bioorg Med Chem, 2014).

Legend:
Carbonic anhydrase 9 = Carbonic anhydrase 9 (Homo sapiens, UniProt Q16790); assay: Inhibition of human recombinant carbonic anhydrase 9 pre-incubated for 15 mins by stopped-flow CO2 hydration assay
Summary of the method: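 Recombinant human enzyme, produced in-house. CO2 1.7–17 mM. Initial rates taken over 10-100 s from at least six traces, with the uncatalysed rate subtracted. Inhibitor diluted in water from 0.1 mM stock down to 0.01 nM, preincubated with enzyme at room temperature. Three determinations.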

Carbonic anhydrase 2 = Carbonic anhydrase 2 (Homo sapiens, UniProt P00918); assay: Inhibition of human recombinant carbonic anhydrase 2 pre-incubated for 15 mins by stopped-flow CO2 hydration assay

Ki (Carbonic anhydrase 9) [nM] | SMILES | Ki (Carbonic anhydrase 2) [nM]
3860 | COc1cccc(/C=C/C(=O)C[C@@H]2O[C@H](CO)[C@H](O)[C@H](O)[C@H]2O)c1 | > 50000
936 | COc1ccc(/C=C/C(=O)C[C@@H]2O[C@H](CO)[C@H](O)[C@H](O)[C@H]2O)cc1OC | 
615 | COc1cccc(/C=C/C(=O)C[C@@H]2O[C@H](CO)[C@@H](O)[C@H](O)[C@H]2O)c1 | > 50000
840 | COc1ccc(/C=C/C(=O)C[C@@H]2O[C@H](CO)[C@@H](O)[C@H](O)[C@H]2O)cc1OC | 
93 | COc1cccc(/C=C/C(=O)C[C@@H]2O[C@H](COC(C)=O)[C@H](OC(C)=O)[C@H](OC(C)=O)[C@H]2OC(C)=O)c1 | 

The next lines start with the compound.

SMILES | Ki (Carbonic anhydrase 9) [nM] | Ki (Carbonic anhydrase 2) [nM]
COc1ccc2cc(/C=C/C(=O)C[C@@H]3O[C@H](CO)[C@H](O)[C@H](O)[C@H]3O)ccc2c1 | 485 | > 50000
COc1ccc2cc(/C=C/C(=O)C[C@@H]3O[C@H](CO)[C@@H](O)[C@H](O)[C@H]3O)ccc2c1 | 462 | > 50000
COc1cccc(/C=C/C(=O)C[C@@H]2O[C@H](COC(C)=O)[C@@H](OC(C)=O)[C@H](OC(C)=O)[C@H]2OC(C)=O)c1 | 779 | 
COc1ccc(/C=C/C(=O)C[C@@H]2O[C@H](COC(C)=O)[C@@H](OC(C)=O)[C@H](OC(C)=O)[C@H]2OC(C)=O)cc1OC | 753 | 
COc1ccc(/C=C/C(=O)C[C@@H]2O[C@H](COC(C)=O)[C@H](OC(C)=O)[C@H](OC(C)=O)[C@H]2OC(C)=O)cc1OC | 773 | 
